Source: ChEMBL document CHEMBL3097997, “Synthesis and anticancer activities of thieno[3,2-d]pyrimidines as novel HDAC inhibitors” (Bioorg Med Chem, 2014)

Tests used:
MCF7 = assay: Antiproliferative activity against human MCF7 cells after 72 hrs by MTT assay; type: functional, cell-based; details: MCF7, 72 h
HeLa = assay: Antiproliferative activity against human HeLa cells after 72 hrs by MTT assay; type: functional, cell-based
HCT-116 [1] = assay: Antiproliferative activity against human HCT116 cells after 72 hrs by MTT assay; type: functional, cell-based; details: HCT-116, 72 h
[2] = molecular target: Histone deacetylase (Homo sapiens) (UniProt Q13547+O15379+Q9UBN7+Q92769+Q9UQL6+Q8WUI4+Q9BY41+Q96DB2+P56524+Q9UKV0+Q969S8); details: HeLa, at 1 µM
Histone deacetylase = assay: Inhibition of HDAC in human HeLa cell nuclear extract using fluor de Lys as substrate after 15 mins by fluorimetric analysis; type: protein assay
Summary of the method: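 Fluorimetric HDAC kit assay: HeLa nuclear extract (15 μL) combined with 10 μL of 5× compound, then 25 μL fluorogenic substrate added; deacetylation ran 15 min at room temperature and was stopped with TSA-containing developer. Fluorescence read after a further 15 min at excitation 360 nm, emission 460 nm.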

HCT-116 [3] = assay: Cell cycle arrest in human HCT116 cells assessed as accumulation at sub G1 phase after 24 hrs by propidium iodide staining-based flow cytometric analysis; type: functional
Summary of the method: (§1)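 HCT-116 cells seeded at 2 × 10^5 per well in six-well plates, treated 24 h with compound at 2.5, 5 or 10 μM alongside untreated control, then harvested, fixed in cold 70% ethanol and stained with PI solution (final 50 μg/mL PI, 0.1 mg/mL RNase A, 0.05% Triton X-100) for 40 min at 37 °C. Phase distribution read by flow cytometry.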

HCT-116 [4] = assay: Cell cycle arrest in human HCT116 cells assessed as accumulation at G2/M phase at 10 uM after 24 hrs by propidium iodide staining-based flow cytometric analysis (reference value: 15.6%); type: functional; summary of the method: as §1
HCT-116 [5] = assay: Cell cycle arrest in human HCT116 cells assessed as accumulation at S phase at 10 uM after 24 hrs by propidium iodide staining-based flow cytometric analysis (reference value: 36.3%); type: functional; summary of the method: as §1
HCT-116 [6] = assay: Cell cycle arrest in human HCT116 cells assessed as accumulation at G1 phase at 10 uM after 24 hrs by propidium iodide staining-based flow cytometric analysis (reference value: 48.1%); type: functional; summary of the method: as §1
HCT-116 [7] = assay: Cell cycle arrest in human HCT116 cells assessed as accumulation at sub G1 phase at 10 uM after 24 hrs by propidium iodide staining-based flow cytometric analysis relative to control; type: functional; summary of the method: as §1
HCT-116 [8] = assay: Cell cycle arrest in human HCT116 cells assessed as accumulation at G2/M phase at 5 uM after 24 hrs by propidium iodide staining-based flow cytometric analysis (reference value: 15.6%); type: functional; summary of the method: as §1
HCT-116 [9] = assay: Cell cycle arrest in human HCT116 cells assessed as accumulation at S phase at 5 uM after 24 hrs by propidium iodide staining-based flow cytometric analysis (reference value: 36.3%); type: functional; summary of the method: as §1
HCT-116 [10] = assay: Cell cycle arrest in human HCT116 cells assessed as accumulation at G1 phase at 5 uM after 24 hrs by propidium iodide staining-based flow cytometric analysis (reference value: 48.1%); type: functional; summary of the method: as §1
HCT-116 [11] = assay: Cell cycle arrest in human HCT116 cells assessed as accumulation at sub G1 phase at 5 uM after 24 hrs by propidium iodide staining-based flow cytometric analysis relative to control; type: functional; summary of the method: as §1
HCT-116 [12] = assay: Cell cycle arrest in human HCT116 cells assessed as accumulation at G2/M phase at 2.5 uM after 24 hrs by propidium iodide staining-based flow cytometric analysis (reference value: 15.6%); type: functional; summary of the method: as §1
HCT-116 [13] = assay: Cell cycle arrest in human HCT116 cells assessed as accumulation at S phase at 2.5 uM after 24 hrs by propidium iodide staining-based flow cytometric analysis (reference value: 36.3%); type: functional; summary of the method: as §1
HCT-116 [14] = assay: Cell cycle arrest in human HCT116 cells assessed as accumulation at G1 phase at 2.5 uM after 24 hrs by propidium iodide staining-based flow cytometric analysis (reference value: 48.1%); type: functional; summary of the method: as §1
HCT-116 [15] = assay: Cell cycle arrest in human HCT116 cells assessed as accumulation at sub G1 phase at 2.5 uM after 24 hrs by propidium iodide staining-based flow cytometric analysis relative to control; type: functional; summary of the method: as §1

SMILES	IC50 (MCF7) [µM]	IC50 (HeLa) [µM]	IC50 (HCT-116 [1]) [µM]	inhibition [2] [%]	IC50 (Histone deacetylase) [µM]	also measured
O=C(CCCCCCOc1ccc(-c2nc(N3CCOCC3)c3sccc3n2)cc1)NO	5.2	3	5.5	61.7	–	–
O=C(CCCCCCCOc1cccc(-c2nc(N3CCOCC3)c3sccc3n2)c1)NO	11	11.9	6.1	72	0.61	–
O=C(CCCCCOc1ccc(-c2nc(N3CCOCC3)c3sccc3n2)cc1)NO	> 20	12	14	18.8	–	–
O=C(CCCCCCCOc1ccc(-c2nc(N3CCOCC3)c3sccc3n2)cc1)NO	10	7.4	2.9	73.8	0.49	–
O=C(CCCCCCCCOc1cccc(-c2nc(N3CCOCC3)c3sccc3n2)c1)NO	> 20	20	> 20	40.6	–	–
O=C(CCCCCCCCOc1ccc(-c2nc(N3CCOCC3)c3sccc3n2)cc1)NO	18	19	10.1	25.4	–	–
O=C(CCCCCCOc1cccc(-c2nc(N3CCOCC3)c3sccc3n2)c1)NO	4.8	4	4	76.8	0.38	Activity (HCT-116 [3]): Dose-dependent effect; Activity (HCT-116 [4]): 26.5%; Activity (HCT-116 [5]): 20.8%; Activity (HCT-116 [6]): 50.3%; Activity (HCT-116 [7]): 44.5%; Activity (HCT-116 [8]): 31.4%; Activity (HCT-116 [9]): 18.9%; Activity (HCT-116 [10]): 49.7%; Activity (HCT-116 [11]): 42.2%; Activity (HCT-116 [12]): 16.8%; Activity (HCT-116 [13]): 15.2%; Activity (HCT-116 [14]): 68.1%; Activity (HCT-116 [15]): 30.5%
O=C(CCCCCOc1cccc(-c2nc(N3CCOCC3)c3sccc3n2)c1)NO	9.9	2.4	12.2	18.7	–	–
